Experimental data from ChEMBL document CHEMBL3232876, “Novel R-(+)-limonene-based thiosemicarbazones and their antitumor activity against human tumor cell lines” (Eur J Med Chem, 2014).

Tests used:
786-0 = experiment: Growth inhibition of human 786-0 cells after 48 hrs by sulforhodamine B assay; type: functional; conditions: 786-0, 48 h
Outline: (§1)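 Tumour lines from NCI and Vero from the Rio de Janeiro Cell Bank, grown in RPMI 1640 with 5% fetal bovine serum, with penicillin:streptomycin added to experimental cultures. Each compound was tested at four 10-fold dilutions; sulforhodamine B staining at time zero and 48 h. Proliferation was calculated against T0 and drug-free controls, and GI50 came from sigmoidal regression of the concentration-response curves. Representative experiment in triplicate.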

[1] = (§2) Growth inhibition of African green monkey Vero cells after 48 hrs by sulforhodamine B assay; type: cell-based; conditions: chlorocebus sabaeus, Vero cells; outline: as §1
Vero = experiment: as §2; type: cell-based; conditions: chlorocebus sabaeus, vero, 48 h; outline: as §1
NCI-H460 = experiment: Growth inhibition of human NCI-H460 cells after 48 hrs by sulforhodamine B assay; type: functional; conditions: NCI-H460, 48 h; outline: as §1
U-251 = experiment: Growth inhibition of human U251 cells after 48 hrs by sulforhodamine B assay; type: functional; conditions: U-251, 48 h; outline: as §1
[2] = Growth inhibition of human UACC62 cells after 48 hrs by sulforhodamine B assay; type: functional; conditions: UACC-62, 48 h; outline: as §1
MCF7 = experiment: Growth inhibition of human MCF7 cells after 48 hrs by sulforhodamine B assay; type: functional; conditions: MCF7, 48 h; outline: as §1
[3] = Growth inhibition of human OVCAR3 cells after 48 hrs by sulforhodamine B assay; type: functional; conditions: OVCAR-3, 48 h; outline: as §1
K562 = experiment: Growth inhibition of human K562 cells after 48 hrs by sulforhodamine B assay; type: functional; conditions: K562, 48 h; outline: as §1
PC-3 = experiment: Growth inhibition of human PC3 cells after 48 hrs by sulforhodamine B assay; type: functional; conditions: PC-3, 48 h; outline: as §1
[4] = Growth inhibition of human NCI-ADR-RES cells after 48 hrs by sulforhodamine B assay; type: functional; outline: as §1
HT-29 = experiment: Growth inhibition of human HT-29 cells after 48 hrs by sulforhodamine B assay; type: functional; conditions: HT-29, 48 h; outline: as §1

Row | SMILES | GI50 (786-0) | TGI (786-0) | GI50 at 48 h [1] | TGI (Vero) | GI50 (NCI-H460) | TGI (NCI-H460) | GI50 (U-251) | TGI (U-251) | GI50 (MCF7) | TGI (MCF7) | GI50 [3] | TGI [3] | GI50 (K562) | TGI (K562) | GI50 (PC-3) | TGI (PC-3) | GI50 [4] | TGI [4] | GI50 (HT-29) | TGI (HT-29) | other results
1 | CC1=CC[C@H](C(C)(C)NC(=S)N/N=C/c2ccc[nH]2)CC1 | 20.8 µM | > 100 µM | 20.5 µM | > 100 µM | 18 µM | 57.5 µM | 0.08 µM | 3.9 µM | 3.9 µM | 11.5 µM | 33.5 µM | > 100 µM | 23.4 µM | > 100 µM | 2.8 µM | > 100 µM | 78 µM | > 100 µM | 27.5 µM | > 100 µM | GI50 [2]: 14.8 µM; TGI [2]: 49.9 µM
2 | CC1=CC[C@H](C(C)(C)NC(=S)N/N=C(\C)c2ccc([N+](=O)[O-])cc2)CC1 | 21.7 µM | > 100 µM | 67.1 µM | > 100 µM | 50.8 µM | 83.7 µM | 7 µM | 29.3 µM | 8 µM | 77.5 µM | 7.7 µM | 29.3 µM | 83.4 µM | > 100 µM | 62.6 µM | > 100 µM | 9.9 µM | > 100 µM | 29.9 µM | > 100 µM | GI50 [2]: 7.2 µM; TGI [2]: 46.8 µM
3 | CC1=CC[C@H](C(C)(C)NC(=S)N/N=C(\C)c2ccccc2)CC1 | > 100 µM | > 100 µM | > 100 µM | > 100 µM | > 100 µM | > 100 µM | > 100 µM | > 100 µM | 20.7 µM | > 100 µM | > 100 µM | > 100 µM | > 100 µM | > 100 µM | > 100 µM | > 100 µM | > 100 µM | > 100 µM | 29.5 µM | > 100 µM | GI50 [2]: > 100 µM; TGI [2]: > 100 µM
4 | CC1=CC[C@H](C(C)(C)N=C=S)CC1 | > 100 µM | > 100 µM | > 100 µM | > 100 µM | > 100 µM | > 100 µM | 29.1 µM | > 100 µM | 57.6 µM | > 100 µM | > 100 µM | > 100 µM | 4 µM | > 100 µM | > 100 µM | > 100 µM | > 100 µM | > 100 µM | > 100 µM | > 100 µM | 
5 | CC1=CC[C@H](C(C)(C)NC(=S)N/N=C/c2ccco2)CC1 | 11.7 µM | 9.8 µM | 5.1 µM | 14.7 µM | 13.5 µM | 10.8 µM | 9.7 µM | 81.5 µM | 9.3 µM | 53.7 µM | 10.8 µM | 13.8 µM | 0.1 µM | > 100 µM | 13.5 µM | 27.2 µM | 9.8 µM | 14.1 µM | 7.2 µM | 26.9 µM | GI50 [2]: 10.7 µM; TGI [2]: 14.1 µM
6 | CC1=CC[C@H](C(C)(C)NC(=S)N/N=C/c2ccc(Cl)cc2)CC1 | 74.9 µM | > 100 µM | 70 µM | > 100 µM | 7.8 µM | 21.1 µM | 69.5 µM | > 100 µM | 18.3 µM | > 100 µM | 8.6 µM | 26.4 µM | 0.3 µM | 16.9 µM | 0.05 µM | 1.7 µM | 65.2 µM | 97.4 µM | 13.6 µM | 70.5 µM | GI50 [2]: 11.2 µM; TGI [2]: > 100 µM
